Converted amounts (≈) assume the structure as drawn.
Key:
Type in all cases: functional
Artemia salina = test: Compound was evaluated for the biological activity by (Artemia salina) brine shrimp immobilization assay
Procedure, shortened: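 Compounds dissolved at 1 mg/mL in acetonitrile, tested in duplicate as 2-fold serial dilutions in acetonitrile across a row. Brine shrimp added in 0.20 mL brine per well. Immobilization scored by microscope after 6 h at room temperature; IC100 reported.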

Caenorhabditis elegans [1] = test: Compound was evaluated for the biological activity by Caenorhabditis elegans motility assay.
Procedure, shortened: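 About 100 worms per tube, rinsed and resuspended in Krebs bicarbonate buffer pH 7.4. Compounds in DMSO, final 1% DMSO in 500 μL. After 16 h at 22 °C, motility scored by microscope; percentage of immotile worms determined at several concentrations per compound.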

Caenorhabditis elegans [2] = test: Compound was evaluated for the binding affinity for Caenorhabditis elegans avermectin using Caenorhabditis elegans membrane homogenates using [3H]IVM as radioligand
Procedure, shortened: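 C. elegans worms washed with 50 mM HEPES pH 7.4, homogenized; 1000g supernatant spun at 28 000g, pellet resuspended to about 12.5 μg protein/mL. Membranes (1.0 mL) incubated with [3H]-IVM (22,23-ditritioivermectin) at 22 °C for 45 min with and without analogs. Filtration over GF/B filters, rinse with cold HEPES containing 0.25% Triton X-100, scintillation counting; IC50 reported.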

Compound | IC100 (Artemia salina) | EC50 (Caenorhabditis elegans [1]; read-out: ED50 (the source's name)) | IC50 (Caenorhabditis elegans [2]; Caenorhabditis elegans, 45 min) | IC50 (Caenorhabditis elegans [2]) | ED50 (Caenorhabditis elegans [1])
CCC(C)[C@H]1O[C@]2(CC[C@@H]1C)C[C@@H]1C[C@@H](C/C=C(\C)C(OCOCCN3CC3)[C@@H](C)/C=C/C=C3\COC4[C@H](O)C(C)=C[C@@H](C(=O)O1)[C@]34O)O2 (stereo partly specified) | 3470 ng/mL | 0.048 µg/mL (≈ 0.07 µM) | 5 nM |  | 
IVERMECTIN [listing 1 of 2 here] |  |  |  | 0.1 nM | 
IVERMECTIN [listing 2 of 2 here] | 430 ng/mL |  |  |  | 0.007 µg/mL

Reference: ChEMBL document CHEMBL1126310, “Affinity probes for the avermectin binding proteins” (J Med Chem, 1992)
